Measurements: ChEMBL document CHEMBL4480410, “Targeting the MKK7-JNK (Mitogen-Activated Protein Kinase Kinase 7-c-Jun N-Terminal Kinase) Pathway with Covalent Inhibitors” (J Med Chem, 2019)
Calls of active or inactive are those of the source. No cut-off for these calls is given here.

What was measured:
[1] = biological target: T1, Dual specificity mitogen-activated protein kinase kinase 7 (Mus musculus) (UniProt Q8CE90); test: Inhibition of MKK7 in mouse DRG cells assessed as reduction in JNK phosphorylation at 1 uM after 2 hrs by Western blot analysis; format: cell-based
T1 sequence (whole entry): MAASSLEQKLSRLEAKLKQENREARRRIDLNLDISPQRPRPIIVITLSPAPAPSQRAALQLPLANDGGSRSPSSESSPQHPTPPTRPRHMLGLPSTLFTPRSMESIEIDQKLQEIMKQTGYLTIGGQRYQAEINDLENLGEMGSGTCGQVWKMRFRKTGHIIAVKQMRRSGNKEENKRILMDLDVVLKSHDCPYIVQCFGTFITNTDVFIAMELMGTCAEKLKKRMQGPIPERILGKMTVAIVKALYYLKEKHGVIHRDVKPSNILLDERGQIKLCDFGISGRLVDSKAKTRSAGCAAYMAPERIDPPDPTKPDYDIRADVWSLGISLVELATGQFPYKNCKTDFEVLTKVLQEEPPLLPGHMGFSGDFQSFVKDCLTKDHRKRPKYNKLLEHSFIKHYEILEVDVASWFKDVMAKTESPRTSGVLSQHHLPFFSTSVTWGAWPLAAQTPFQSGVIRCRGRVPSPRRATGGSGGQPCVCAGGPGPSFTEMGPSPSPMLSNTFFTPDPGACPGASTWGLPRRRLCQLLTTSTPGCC
Summary of the method: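 Dissociated DRG neurons plated on laminin for 3 h, medium replaced, compound added for a further 2 h. Neurons lysed in RIPA buffer with phosphatase inhibitors. Western blots probed for phospho-cJun, cJun, phospho-JNK and JNK.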

[2] = biological target: T2, Dual specificity mitogen-activated protein kinase kinase 7 (Homo sapiens) (UniProt O14733); test: Covalent binding affinity to MKK7 (unknown origin) assessed as formation of covalent bond with Cys218 residues by MS/MS analysis
T2 sequence (whole entry): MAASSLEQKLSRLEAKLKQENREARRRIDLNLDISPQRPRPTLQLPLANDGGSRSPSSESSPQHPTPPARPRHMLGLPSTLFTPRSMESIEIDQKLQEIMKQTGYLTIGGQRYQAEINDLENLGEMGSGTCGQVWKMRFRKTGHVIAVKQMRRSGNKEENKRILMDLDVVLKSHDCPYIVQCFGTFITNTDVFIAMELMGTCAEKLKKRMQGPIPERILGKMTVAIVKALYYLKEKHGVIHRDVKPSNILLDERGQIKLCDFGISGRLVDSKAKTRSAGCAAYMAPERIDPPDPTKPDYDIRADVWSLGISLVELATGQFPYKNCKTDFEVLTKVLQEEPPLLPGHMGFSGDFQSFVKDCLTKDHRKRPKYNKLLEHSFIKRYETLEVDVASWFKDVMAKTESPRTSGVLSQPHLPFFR
Summary of the method: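 Protein at 1 mg/mL incubated with 2-fold molar excess of compound, 30 min on ice, then denatured and run on 15% SDS gel. Band excised, reduced with 50 mM DTT (1 h, 37 °C), alkylated with 55 mM iodoacetamide (1 h, 20 °C), digested with 0.1 mg/mL trypsin 20 h at 30 °C, acidified with TFA. Analysed by ion-trap MS/MS.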

For `C=CC(=O)N1CCC[C@@H](n2nc(-c3cn(-c4ccc(C(C)=O)cc4)nn3)c3c(N)ncnc32)C1`, the inhibition [1] was “Active” and the Activity [2] was “Active”.
